Experimental data published in ChEMBL document CHEMBL3351593, “Potent nonimmunosuppressive cyclophilin inhibitors with improved pharmaceutical properties and decreased transporter inhibition” (J Med Chem, 2014).

Assays:
[1] = target: Peptidyl-prolyl cis-trans isomerase A (Homo sapiens, UniProt P62937); test: Binding affinity to human cyclophilin A by surface plasmon resonance method
[2] = target: T1, Solute carrier organic anion transporter family member 1B1 (Homo sapiens, UniProt Q9Y6L6); test: Inhibition of OATP1B1 (unknown origin) expressed in CHO cells using 8-fluorescein-cAMP substrate by fluorescent photometry; assay type: ADME, cell-based
T1 sequence (Q9Y6L6 whole entry): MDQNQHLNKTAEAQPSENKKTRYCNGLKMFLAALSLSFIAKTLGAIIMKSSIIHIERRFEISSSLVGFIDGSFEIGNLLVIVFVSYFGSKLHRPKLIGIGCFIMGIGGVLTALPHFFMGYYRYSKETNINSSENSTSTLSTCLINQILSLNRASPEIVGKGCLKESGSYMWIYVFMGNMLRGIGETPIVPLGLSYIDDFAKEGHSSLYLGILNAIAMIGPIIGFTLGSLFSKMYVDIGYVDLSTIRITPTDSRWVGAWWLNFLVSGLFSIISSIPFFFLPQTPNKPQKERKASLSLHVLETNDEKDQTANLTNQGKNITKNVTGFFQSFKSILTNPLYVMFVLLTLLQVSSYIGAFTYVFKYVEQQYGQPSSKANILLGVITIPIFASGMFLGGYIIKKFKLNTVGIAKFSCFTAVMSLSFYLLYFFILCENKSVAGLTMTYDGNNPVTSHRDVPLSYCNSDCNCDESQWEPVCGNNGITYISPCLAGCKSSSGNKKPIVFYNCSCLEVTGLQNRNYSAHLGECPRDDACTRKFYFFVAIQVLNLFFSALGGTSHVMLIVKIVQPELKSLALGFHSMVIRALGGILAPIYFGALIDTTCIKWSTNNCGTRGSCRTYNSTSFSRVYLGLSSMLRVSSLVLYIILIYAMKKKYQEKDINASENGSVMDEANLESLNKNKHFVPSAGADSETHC
In short: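 CHO-OATP1B1 cells and vector control cells cultured 2 days, then washed and equilibrated 15 min in HBSS + 10 mM HEPES. Exposed 10 min to 2.5 μM 8-fluorescein-cAMP with inhibitor at 0−30 μM (up to 1% DMSO). Cells washed and lysed, uptake measured by fluorescence, and IC50 taken from the concentration-response curve.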

Cytochrome P450 2D6 = Cytochrome P450 2D6 (Homo sapiens, UniProt P10635); test: Inhibition of CYP2D6 (unknown origin); assay type: ADME
Sequence of Cytochrome P450 2D6 (P10635 whole entry): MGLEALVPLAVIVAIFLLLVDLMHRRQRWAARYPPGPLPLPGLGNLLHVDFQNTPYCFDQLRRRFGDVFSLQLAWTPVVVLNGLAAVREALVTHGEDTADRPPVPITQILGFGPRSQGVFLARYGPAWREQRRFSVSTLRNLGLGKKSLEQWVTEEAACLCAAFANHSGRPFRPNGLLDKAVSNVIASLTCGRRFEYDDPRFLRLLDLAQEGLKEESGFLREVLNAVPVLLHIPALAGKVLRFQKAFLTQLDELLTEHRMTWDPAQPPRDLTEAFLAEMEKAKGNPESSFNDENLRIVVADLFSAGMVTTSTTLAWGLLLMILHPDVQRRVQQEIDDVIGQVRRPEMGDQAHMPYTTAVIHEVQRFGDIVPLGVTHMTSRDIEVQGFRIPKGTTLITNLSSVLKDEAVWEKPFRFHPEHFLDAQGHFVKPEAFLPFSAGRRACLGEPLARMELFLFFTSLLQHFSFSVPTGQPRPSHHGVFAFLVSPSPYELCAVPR

Cytochrome P450 2C19 = Cytochrome P450 2C19 (Homo sapiens, UniProt P33261); test: Inhibition of […] (unknown origin); assay type: ADME
Sequence of Cytochrome P450 2C19 (P33261 whole entry): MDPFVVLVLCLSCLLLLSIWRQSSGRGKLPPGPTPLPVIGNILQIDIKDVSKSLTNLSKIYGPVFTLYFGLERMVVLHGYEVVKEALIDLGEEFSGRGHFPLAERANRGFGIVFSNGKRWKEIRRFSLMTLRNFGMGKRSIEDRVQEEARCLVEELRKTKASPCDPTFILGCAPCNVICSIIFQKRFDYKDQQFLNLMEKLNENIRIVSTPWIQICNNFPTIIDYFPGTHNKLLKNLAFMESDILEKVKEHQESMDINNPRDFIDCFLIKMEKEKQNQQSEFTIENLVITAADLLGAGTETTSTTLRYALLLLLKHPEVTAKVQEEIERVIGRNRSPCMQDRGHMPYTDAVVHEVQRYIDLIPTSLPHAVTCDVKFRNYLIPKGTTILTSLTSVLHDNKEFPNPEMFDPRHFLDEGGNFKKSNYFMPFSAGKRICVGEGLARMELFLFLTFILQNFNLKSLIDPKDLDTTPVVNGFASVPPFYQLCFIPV

[3] = Lipophilicity, log D of the compound; assay type: physicochemical; settings: octanol/water
[4] = target: Peptidyl-prolyl cis-trans isomerase B (Homo sapiens, UniProt P23284); test: Binding affinity to human cyclophilin B by surface plasmon resonance method
Sequence of Peptidyl-prolyl cis-trans isomerase B (P23284 whole entry): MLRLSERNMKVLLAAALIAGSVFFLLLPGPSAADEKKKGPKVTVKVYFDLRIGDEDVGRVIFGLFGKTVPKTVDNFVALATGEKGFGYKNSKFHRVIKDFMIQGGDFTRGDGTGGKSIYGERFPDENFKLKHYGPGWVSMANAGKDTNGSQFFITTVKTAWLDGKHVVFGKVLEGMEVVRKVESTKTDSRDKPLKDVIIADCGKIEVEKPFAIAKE
In short: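 Biotinylated cyclophilin proteins examined by single-cycle kinetics SPR. Running buffer 10 mM HEPES pH 7.4, 150 mM NaCl, 0.05% P20, 3% DMSO, with inhibitor. Each concentration injected for 1 min at 50 μL/min, then 10 min dissociation. kon, koff and KD obtained from a 1:1 binding fit.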

Hepatitis C virus = test: Antiviral activity against HCV subtype 1a in human Huh7.5 cells expressing subgenomic HCV replicons and coexpressing luciferase reporter gene; assay type: functional, cell-based, Hepacivirus hominis; settings: Huh-7
In short: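 Stable Huh7.5 lines carrying genotype 1a or 1b subgenomic replicons with luciferase reporter, made by RNA electroporation and G418 selection. Assay run in phenol red-free DMEM without G418, sixteen half-log compound dilutions, in triplicate. Luciferase signal read after 72 h relative to DMSO controls, giving EC50.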

[5] = Cytotoxicity against human MT4 cells by CDCF probe based assay; assay type: cell-based
[6] = target: ATP-binding cassette sub-family C member 2 (Homo sapiens, UniProt Q92887); test: Inhibition of human MRP2 expressed in Sf9 cells inside out vesicles using CDCF substrate
Sequence of ATP-binding cassette sub-family C member 2 (Q92887 whole entry): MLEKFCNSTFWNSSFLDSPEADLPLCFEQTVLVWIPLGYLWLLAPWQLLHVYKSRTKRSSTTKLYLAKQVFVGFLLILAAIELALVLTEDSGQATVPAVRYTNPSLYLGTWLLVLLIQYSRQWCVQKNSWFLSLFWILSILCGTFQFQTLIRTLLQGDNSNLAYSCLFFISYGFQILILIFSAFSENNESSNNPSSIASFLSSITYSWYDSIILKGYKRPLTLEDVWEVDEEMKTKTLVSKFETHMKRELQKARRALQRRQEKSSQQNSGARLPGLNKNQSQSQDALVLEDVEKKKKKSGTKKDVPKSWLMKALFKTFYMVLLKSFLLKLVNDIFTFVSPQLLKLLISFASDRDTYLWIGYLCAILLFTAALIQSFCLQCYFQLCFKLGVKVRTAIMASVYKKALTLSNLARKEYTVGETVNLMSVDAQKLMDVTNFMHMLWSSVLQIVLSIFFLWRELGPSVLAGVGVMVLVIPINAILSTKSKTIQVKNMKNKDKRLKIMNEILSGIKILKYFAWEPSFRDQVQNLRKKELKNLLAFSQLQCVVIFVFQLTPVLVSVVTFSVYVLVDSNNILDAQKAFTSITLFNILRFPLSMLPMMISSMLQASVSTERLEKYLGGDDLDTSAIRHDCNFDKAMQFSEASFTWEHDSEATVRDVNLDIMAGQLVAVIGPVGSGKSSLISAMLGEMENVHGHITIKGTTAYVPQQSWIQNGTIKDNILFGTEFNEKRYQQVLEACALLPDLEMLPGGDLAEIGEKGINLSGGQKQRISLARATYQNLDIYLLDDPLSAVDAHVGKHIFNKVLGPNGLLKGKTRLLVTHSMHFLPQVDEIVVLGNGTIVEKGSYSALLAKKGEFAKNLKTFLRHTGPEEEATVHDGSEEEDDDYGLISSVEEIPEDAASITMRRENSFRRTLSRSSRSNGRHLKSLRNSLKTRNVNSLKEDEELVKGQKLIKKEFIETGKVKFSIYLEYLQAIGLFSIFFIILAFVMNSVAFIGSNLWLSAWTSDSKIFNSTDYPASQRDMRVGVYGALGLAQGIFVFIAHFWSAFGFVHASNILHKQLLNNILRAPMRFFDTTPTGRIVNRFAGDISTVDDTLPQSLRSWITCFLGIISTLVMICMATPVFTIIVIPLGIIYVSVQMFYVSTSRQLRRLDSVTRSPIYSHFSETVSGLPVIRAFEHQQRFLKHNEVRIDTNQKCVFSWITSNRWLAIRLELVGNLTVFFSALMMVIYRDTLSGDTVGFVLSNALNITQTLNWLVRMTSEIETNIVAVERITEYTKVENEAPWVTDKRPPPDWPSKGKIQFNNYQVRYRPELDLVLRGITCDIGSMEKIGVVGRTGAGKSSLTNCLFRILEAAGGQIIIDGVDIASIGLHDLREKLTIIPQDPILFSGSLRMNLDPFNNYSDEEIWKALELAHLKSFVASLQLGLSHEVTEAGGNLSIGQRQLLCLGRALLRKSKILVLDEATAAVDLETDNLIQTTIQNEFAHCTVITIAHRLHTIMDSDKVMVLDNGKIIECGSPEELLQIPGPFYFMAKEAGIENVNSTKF
In short: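 Inside-out vesicles from baculovirus-infected Sf9 cells expressing hMRP2, with CDCF as probe. ATP-dependent uptake taken as uptake with ATP minus uptake with AMP. Remaining activity calculated as uptake with inhibitor divided by uptake without, and the inhibition value derived from that.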

[7] = target: T2, Broad substrate specificity ATP-binding cassette transporter ABCG2 (Homo sapiens, UniProt Q9UNQ0); test: Inhibition of BCRP (unknown origin) expressed in T8 cells using Bodipy FL-prazosin substrate; assay type: ADME, cell-based
T2 sequence (Q9UNQ0 whole entry): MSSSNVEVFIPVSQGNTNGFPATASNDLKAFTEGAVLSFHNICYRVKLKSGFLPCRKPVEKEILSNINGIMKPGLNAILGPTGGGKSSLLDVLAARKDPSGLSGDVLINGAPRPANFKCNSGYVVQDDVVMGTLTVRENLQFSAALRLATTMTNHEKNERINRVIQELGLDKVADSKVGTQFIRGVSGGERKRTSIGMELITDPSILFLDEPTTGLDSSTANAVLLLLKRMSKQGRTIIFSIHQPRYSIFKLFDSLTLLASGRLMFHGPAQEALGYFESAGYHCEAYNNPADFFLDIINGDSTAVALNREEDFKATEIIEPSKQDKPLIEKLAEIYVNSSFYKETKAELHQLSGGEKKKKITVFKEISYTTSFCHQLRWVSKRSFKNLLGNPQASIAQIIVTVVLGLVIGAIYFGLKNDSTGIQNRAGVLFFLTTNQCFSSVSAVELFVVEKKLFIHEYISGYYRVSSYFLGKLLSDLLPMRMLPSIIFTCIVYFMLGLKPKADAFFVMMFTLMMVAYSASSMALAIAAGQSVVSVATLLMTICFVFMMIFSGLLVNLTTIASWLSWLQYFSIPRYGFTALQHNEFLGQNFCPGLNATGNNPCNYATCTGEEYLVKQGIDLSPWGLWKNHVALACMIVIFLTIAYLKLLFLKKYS
In short: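 BCRP activity in T8 cells, measured with Bodipy FL-prazosin as substrate; IC50 reported.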

[8] = target: ATP-dependent translocase ABCB1 (Homo sapiens, UniProt P08183); test: Inhibition of MDR1 (unknown origin) expressed in MDA T0.3 cells using rhodamine 123 substrate; assay type: ADME, cell-based
Sequence of ATP-dependent translocase ABCB1 (P08183 whole entry): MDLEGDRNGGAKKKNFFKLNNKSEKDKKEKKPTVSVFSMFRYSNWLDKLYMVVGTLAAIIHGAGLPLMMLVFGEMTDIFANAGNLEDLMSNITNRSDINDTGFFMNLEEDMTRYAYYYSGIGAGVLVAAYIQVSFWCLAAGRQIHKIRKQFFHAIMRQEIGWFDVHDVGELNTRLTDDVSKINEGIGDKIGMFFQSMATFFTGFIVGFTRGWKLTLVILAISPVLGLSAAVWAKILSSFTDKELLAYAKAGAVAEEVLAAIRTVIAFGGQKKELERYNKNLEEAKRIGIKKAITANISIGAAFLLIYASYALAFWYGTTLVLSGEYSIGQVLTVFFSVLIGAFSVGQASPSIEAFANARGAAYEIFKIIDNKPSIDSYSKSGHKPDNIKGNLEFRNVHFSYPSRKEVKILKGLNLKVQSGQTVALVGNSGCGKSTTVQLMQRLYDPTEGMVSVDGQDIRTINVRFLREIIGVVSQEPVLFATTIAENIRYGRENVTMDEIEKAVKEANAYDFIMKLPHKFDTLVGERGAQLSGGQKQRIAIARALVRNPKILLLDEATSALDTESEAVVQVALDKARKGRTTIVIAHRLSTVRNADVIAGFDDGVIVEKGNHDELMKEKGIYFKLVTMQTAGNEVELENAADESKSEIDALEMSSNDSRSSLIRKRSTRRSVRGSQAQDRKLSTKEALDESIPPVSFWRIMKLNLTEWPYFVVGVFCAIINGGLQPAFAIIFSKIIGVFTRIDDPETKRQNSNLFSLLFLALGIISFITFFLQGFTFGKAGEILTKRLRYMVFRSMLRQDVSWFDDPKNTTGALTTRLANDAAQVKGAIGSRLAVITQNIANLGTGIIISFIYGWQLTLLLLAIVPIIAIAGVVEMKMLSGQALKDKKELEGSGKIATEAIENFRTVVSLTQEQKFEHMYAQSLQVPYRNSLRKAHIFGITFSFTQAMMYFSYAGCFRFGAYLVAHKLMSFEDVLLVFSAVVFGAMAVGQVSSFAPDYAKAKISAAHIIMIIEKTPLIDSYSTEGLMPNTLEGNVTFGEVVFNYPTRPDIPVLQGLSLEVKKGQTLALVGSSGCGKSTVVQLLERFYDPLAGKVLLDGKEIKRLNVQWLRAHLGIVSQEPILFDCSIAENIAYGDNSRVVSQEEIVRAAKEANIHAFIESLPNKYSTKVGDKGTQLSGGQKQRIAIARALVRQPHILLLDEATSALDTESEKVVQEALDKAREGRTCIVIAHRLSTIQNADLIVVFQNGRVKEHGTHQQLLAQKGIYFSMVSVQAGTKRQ
In short: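 MDR1 activity in MDA T0.3 cells, measured with rhodamine 123 as substrate; IC50 reported.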

[9] = AUC in rat blood at 25 mg/kg, po after 72 hrs; assay type: ADME, organism-based; parameters: time < 72 hr, dose 25 mg/kg, route oral; settings: whole blood
In short: (§1)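 Oral dosing as a solution in MEPC: rat 25 mg/kg, dog 1 mg/kg. Blood and plasma collected separately over 0−72 h and AUC computed for each matrix.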

[10] = AUC in dog blood at 1 mg/kg, po after 72 hrs; assay type: ADME, organism-based, Canis lupus familiaris; parameters: time < 72 hr, dose 1 mg/kg, route oral; settings: whole blood; in short: as §1

Sequence of Peptidyl-prolyl cis-trans isomerase A (P62937 whole entry): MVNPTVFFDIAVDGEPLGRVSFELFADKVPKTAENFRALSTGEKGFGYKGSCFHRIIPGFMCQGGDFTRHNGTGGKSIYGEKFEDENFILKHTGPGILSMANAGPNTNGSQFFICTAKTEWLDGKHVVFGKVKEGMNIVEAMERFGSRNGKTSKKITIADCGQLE

Compound: C/C=C/C[C@@H](C)[C@@H](O)[C@H]1C(=O)N[C@@H](CC)C(=O)N(C)[C@H](C)C(=O)N(C)[C@@H]([C@@H](C)CN2CCN(CCOC)CC2)C(=O)N[C@@H](C(C)C)C(=O)N(C)[C@@H](CC(C)C)C(=O)N[C@@H](C)C(=O)N[C@H](C)C(=O)N(C)[C@@H](CC(C)C)C(=O)N(C)[C@@H](CC(C)C)C(=O)N(C)[C@@H](C(C)C)C(=O)N1C
- Kd [1]: 0.0012 µM
- IC50 [2]: 6.1 µM
- IC50 (Cytochrome P450 2D6): > 40 µM
- IC50 (Cytochrome P450 2C19): > 40 µM
- logD [3]: 3.9
- Kd [4]: 0.0012 µM
- EC50 (Hepatitis C virus): 0.07 µM
- CC50 [5]: > 50 µM
- Ki [6]: 140 µM
- IC50 [7]: > 25 µM
- IC50 [8]: 6.3 µM
- AUC at 72 h [9]: 58.4 µM·h
- AUC at 72 h [10]: 22.1 µM·h

Compound: C/C=C/C[C@@H](C)[C@@H](O)[C@H]1C(=O)N[C@@H](CC)C(=O)N(C)[C@H](C)C(=O)N(CC)[C@@H](C(C)C)C(=O)N[C@@H](C(C)C)C(=O)N(C)[C@@H](CC(C)C)C(=O)N[C@@H](C)C(=O)N[C@H](C)C(=O)N(C)[C@@H](CC(C)C)C(=O)N(C)[C@@H](CC(C)C)C(=O)N(C)[C@@H](C(C)C)C(=O)N1C [ALISPORIVIR]
- Kd [1]: 0.0022 µM
- IC50 [2]: 0.8 µM
- logD [3]: > 6
- Kd [4]: 0.001 µM
- EC50 (Hepatitis C virus): 0.07 µM
- CC50 [5]: > 20 µM
- Ki [6]: 18 µM
- IC50 [7]: 2.5 µM
- IC50 [8]: 0.59 µM
- AUC at 72 h [9]: 22.1 µM·h
- AUC at 72 h [10]: 2.19 µM·h
